Assay results of several laboratories.
Effect on: cell growth or viability

Compound	cell line	technique	concentration	time	quantity	result
CCCCCCCCCCCCCCCCCCOc1cccc(CC(=O)OCC[N+]2(C)CCOCC2)c1	NCI-H522	SRB	10 µM	–	inhibition	16.9%
CCCS(=O)(=O)Oc1cc(C=NNC(=O)c2nc3ccccc3s2)ccc1OC	PC-3	MTT	100 µM	48 h	cell death	33%
O=C(Nc1ccc(Cl)cc1)Nc1cccc(-c2cn(Cc3ccc(Cl)cc3)nn2)c1	A549	CCK-8	20 µM	72 h	viability	121%
Nc1nc2ccc(-c3c/c(=N\c4ccccc4NC(=O)CCN4CCOCC4)c4ccccc4o3)cc2o1	A549	CCK-8	1 µM	–	inhibition	16.4%
O=C(Nc1ccc(-c2cn(Cc3ccc(Cl)cc3)nn2)cc1)Nc1ccccc1Br	A549	CCK-8	20 µM	72 h	viability	102%
C=C(NC(=O)C(=C)NC(=O)c1csc(C2=N[C@@H]3c4csc(n4)[C@H]4NC(=O)c5csc(n5)[C@H]([C@](C)(O)[C@@H](C)O)NC(=O)[C@H]5CSC(=N5)/C(=C/C)NC(=O)[C@H]([C@@H](C)O)NC(=O)c5csc(n5)[C@]3(CC2)NC(=O)[C@H](C)NC(=O)C(=C)NC(=O)[C@H](C)NC(=O)[C@H]([C@@H](C)CC)N[C@@H]2C=Cc3c([C@H](C)O)cc(nc3[C@H]2O)C(=O)O[C@@H]4C)n1)C(N)=O	U-251	–	–	–	EC50	900 nM
COc1cc(C=NNC(=O)c2nc3ccccc3s2)ccc1O	PC-3	MTT	100 µM	48 h	cell death	29.4%
Cc1n[nH]c2ccc3nc(-c4ccc(C(=O)NCCN(C)C)cc4)c4c(c3c12)CCCC4	EOL1	–	–	72 h	GI50	37 nM
COc1ccc(C=NNC(=O)c2nc3ccccc3s2)cc1OS(C)(=O)=O	PC-3	MTT	100 µM	48 h	cell death	44.5%
O=C(Nc1ccccc1/N=c1\cc(-c2ccc3c(c2)OCO3)oc2ccccc12)N1CCNCC1	A549	CCK-8	1 µM	–	inhibition	-6.54%
CCCCCCCCCCCCCCCCCCOc1ccc(CC(=O)OCC[N+]2(C)CCOCC2)cc1	NCI-H522	SRB	10 µM	–	inhibition	5.79%
COc1ccc(NC(=O)Nc2cccc(-c3cn(Cc4ccc(Br)cc4)nn3)c2)cc1	A549	CCK-8	20 µM	72 h	viability	152%
COc1ccc2oc(-c3ccc4nc(N)oc4c3)c/c(=N\c3ccccc3NC(=O)CCN)c2c1	A549	CCK-8	1 µM	–	inhibition	39.1%
CCCCCCCCCCCCCCCCCCOc1ccccc1CC(=O)OCC[N+](CC)(CC)CC	NCI-H522	SRB	10 µM	–	inhibition	89.5%
NCCC(=O)Nc1ccccc1/N=c1\cc(-c2ccc3nc(N)oc3c2)oc2ccccc12	A549	CCK-8	1 µM	–	inhibition	18.6%
CCCCCCCCCCCCCCCCCCOc1ccc(CC(=O)OCC[N+]2(C)CCCC2)cc1	NCI-H522	SRB	10 µM	–	inhibition	3.23%
Cc1n[nH]c2ccc3nc(-c4ccc(C(=O)NCCN(C)C)cc4)c4c(c3c12)CCCCC4	EOL1	–	–	72 h	GI50	107 nM
COc1ccc(NC(=O)Nc2ccc(-c3cn(Cc4ccc(Br)cc4)nn3)cc2)cc1	A549	CCK-8	50 µM	72 h	viability	101%

Compound	cell line	technique	concentration	time	quantity	result
CCCCCCCCCCCCCCCCCCOc1cccc(CC(=O)OCC[N+](CC)(CC)CC)c1	NCI-H522	SRB	10 µM	–	inhibition	61.5%
NCCC(=O)Nc1ccccc1/N=c1\cc(-c2ccc3c(c2)OCO3)oc2ccccc12	A549	CCK-8	1 µM	–	inhibition	3.27%
CCc1nc(C(N)=O)c(Nc2ccc(N3CCC(N4CCN(C)CC4)CC3)c(OC)c2)nc1NC1CCOCC1	EOL1	–	–	72 h	GI50	70 nM
CCCCCCCCCCCCCCCCCCOc1cccc(CC(=O)OCC[N+]2(C)CCCC2)c1	NCI-H522	SRB	10 µM	–	inhibition	36.6%
Cc1nc(NC(=O)N2CCC[C@H]2C(N)=O)sc1-c1ccnc(C(C)(C)C(F)(F)F)c1	NCI-H1048	ATP luminescence	–	5 days	EC50	611 nM
CNCCC(=O)Nc1ccccc1/N=c1\cc(-c2ccc3nc(N)oc3c2)oc2ccccc12	A549	CCK-8	1 µM	–	inhibition	7.88%
COc1ccc(NC(=O)NCc2cn(Cc3ccc(Cl)cc3)nn2)cc1	A549	CCK-8	50 µM	72 h	viability	80.9%
Cc1n[nH]c2ccc3nc(-c4ccc(C(=O)NCCN(C)C)cc4F)c4c(c3c12)CCCCC4	EOL1	–	–	72 h	GI50	72 nM
O=C(Nc1ccc(Cl)cc1)Nc1cccc(-c2cn(Cc3cccc(Cl)c3)nn2)c1	A549	CCK-8	50 µM	72 h	viability	166%
CCCCCCCCCCCCCCCCCCOc1ccccc1CC(=O)OCC[N+](C)(C)C	NCI-H522	SRB	10 µM	–	inhibition	97.8%
Cc1nc(Nc2ncc(C(=O)Nc3c(C)cccc3Cl)s2)cc(N2CC[C@H](O)C2)n1	MEG-01	ATP luminescence	10 µM	72 h	inhibition	93%
Cc1n[nH]c2ccc3nc(-c4ccc(C(=O)NCCN(C)C)cc4F)c4c(c3c12)CCCC4	EOL1	–	–	72 h	GI50	89 nM
NCC(=O)Nc1ccccc1/N=c1\cc(-c2ccc3c(c2)OCCO3)oc2ccccc12	A549	CCK-8	1 µM	–	inhibition	-0.04%
CCC/C(=C\C1=C(OC)C(=O)c2ccccc2C1=O)C(=O)N(CC)CC	HUVEC	resazurin	–	48 h	GI50	2700 nM
NCCC(=O)Nc1ccccc1/N=c1\cc(-c2ccc3nc(N)oc3c2)oc2ccc(F)cc12	A549	CCK-8	1 µM	–	inhibition	42.4%
Cc1ccccc1Cn1cc(-c2cccc(NC(=O)Nc3ccc(F)cc3)c2)nn1	A549	CCK-8	20 µM	72 h	viability	114%
CCCCCCCCCCCCCCCCCCOc1ccc(CC(=O)OCCC[N+](C)(C)C)cc1	NCI-H522	SRB	10 µM	–	inhibition	21.6%
